Assay results as given in ChEMBL document CHEMBL2163301, “Substrates for efficient fluorometric screening employing the NAD-dependent sirtuin 5 lysine deacylase (KDAC) enzyme” (J Med Chem, 2012).
Structures can show the parent of a compound that is named as a salt. Activity calls are given as the source filed them. The calls are words filed in the database; no cut-off is given here. *1 amine or outer side, *2 acyl side, *3 side chain or, on linkers, in order; H or OH if unused. Where a SMILES comes first, the peptide text is derived from it. The star is where a group is joined. AMC = Cc1cc(=O)oc2cc(N*)ccc12; Suc = O=C(CCC(=O)[*:2])[*:1]; Tfa = O=C(C(F)(F)F)*

Assays:
[1] = target: NAD-dependent protein deacylase sirtuin-5, mitochondrial (Homo sapiens) (UniProt Q9NXA8); assay: Activity of human SIRT5 assessed as decrotonylation of compound at 50 uM after 1 hr by trypsin developer-based fluorescence assay
Chain of NAD-dependent protein deacylase sirtuin-5, mitochondrial (Homo sapiens) (Q9NXA8 37-310 limits assumed): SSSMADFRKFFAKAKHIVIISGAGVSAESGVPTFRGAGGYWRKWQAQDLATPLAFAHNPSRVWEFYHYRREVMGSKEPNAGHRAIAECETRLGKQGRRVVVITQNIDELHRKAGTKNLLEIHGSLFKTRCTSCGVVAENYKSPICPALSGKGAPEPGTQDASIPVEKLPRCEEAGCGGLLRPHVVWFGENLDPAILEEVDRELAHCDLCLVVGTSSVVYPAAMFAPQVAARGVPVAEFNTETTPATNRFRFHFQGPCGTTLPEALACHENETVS
Outline: (§1)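 Recombinant sirtuin at 1 μg per 50 μL reaction, with SIRT1-GST fusion as the SIRT1 source. Fluorogenic substrate and NAD incubated in Tris-Cl buffer pH 8.0 with BSA (1 mg/mL) for 1 h at 37 °C. Developer with nicotinamide (2 mM) and trypsin (0.4 mg/mL) added, 15–30 min at room temperature. Fluorescence read at ex 360/em 460 nm and normalized to no-enzyme wells. At least two experiments in duplicate.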

[2] = target: T1, NAD-dependent protein deacetylase sirtuin-2 (Homo sapiens) (UniProt Q8IXJ6); assay: Activity of human SIRT2 assessed as decrotonylation of compound at 50 uM after 1 hr by trypsin developer-based fluorescence assay; outline: as §1
T1 sequence (whole entry): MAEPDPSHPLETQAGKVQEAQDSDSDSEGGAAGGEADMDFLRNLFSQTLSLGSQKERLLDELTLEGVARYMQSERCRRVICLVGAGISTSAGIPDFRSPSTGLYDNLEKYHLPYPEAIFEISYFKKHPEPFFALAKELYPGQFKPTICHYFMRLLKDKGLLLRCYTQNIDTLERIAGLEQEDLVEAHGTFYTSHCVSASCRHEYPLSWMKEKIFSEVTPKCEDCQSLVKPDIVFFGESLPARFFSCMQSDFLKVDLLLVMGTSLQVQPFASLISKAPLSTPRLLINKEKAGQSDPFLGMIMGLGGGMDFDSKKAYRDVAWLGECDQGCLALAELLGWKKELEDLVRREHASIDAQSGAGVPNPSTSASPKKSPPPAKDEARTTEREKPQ

[3] = target: T2, NAD-dependent protein deacetylase sirtuin-3, mitochondrial (Homo sapiens) (UniProt Q9NTG7); assay: Activity of human SIRT3 assessed as decrotonylation of compound at 50 uM after 1 hr by trypsin developer-based fluorescence assay; outline: as §1
T2 sequence (whole entry): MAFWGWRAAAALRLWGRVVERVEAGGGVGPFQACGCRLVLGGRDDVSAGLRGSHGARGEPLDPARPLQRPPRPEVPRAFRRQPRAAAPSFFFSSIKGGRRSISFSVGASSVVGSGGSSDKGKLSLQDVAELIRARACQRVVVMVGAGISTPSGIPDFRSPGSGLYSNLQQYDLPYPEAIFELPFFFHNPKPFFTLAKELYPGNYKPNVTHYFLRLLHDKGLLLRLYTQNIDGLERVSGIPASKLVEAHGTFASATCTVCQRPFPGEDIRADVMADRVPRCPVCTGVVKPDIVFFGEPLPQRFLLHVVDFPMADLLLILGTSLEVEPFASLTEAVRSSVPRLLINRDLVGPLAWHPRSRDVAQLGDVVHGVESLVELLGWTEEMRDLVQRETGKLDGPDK

[4] = target: T3, NAD-dependent protein deacetylase sirtuin-1 (Homo sapiens) (UniProt Q96EB6); assay: Activity of human SIRT1 assessed as decrotonylation of compound at 50 uM after 1 hr by trypsin developer-based fluorescence assay; outline: as §1
T3 sequence (whole entry): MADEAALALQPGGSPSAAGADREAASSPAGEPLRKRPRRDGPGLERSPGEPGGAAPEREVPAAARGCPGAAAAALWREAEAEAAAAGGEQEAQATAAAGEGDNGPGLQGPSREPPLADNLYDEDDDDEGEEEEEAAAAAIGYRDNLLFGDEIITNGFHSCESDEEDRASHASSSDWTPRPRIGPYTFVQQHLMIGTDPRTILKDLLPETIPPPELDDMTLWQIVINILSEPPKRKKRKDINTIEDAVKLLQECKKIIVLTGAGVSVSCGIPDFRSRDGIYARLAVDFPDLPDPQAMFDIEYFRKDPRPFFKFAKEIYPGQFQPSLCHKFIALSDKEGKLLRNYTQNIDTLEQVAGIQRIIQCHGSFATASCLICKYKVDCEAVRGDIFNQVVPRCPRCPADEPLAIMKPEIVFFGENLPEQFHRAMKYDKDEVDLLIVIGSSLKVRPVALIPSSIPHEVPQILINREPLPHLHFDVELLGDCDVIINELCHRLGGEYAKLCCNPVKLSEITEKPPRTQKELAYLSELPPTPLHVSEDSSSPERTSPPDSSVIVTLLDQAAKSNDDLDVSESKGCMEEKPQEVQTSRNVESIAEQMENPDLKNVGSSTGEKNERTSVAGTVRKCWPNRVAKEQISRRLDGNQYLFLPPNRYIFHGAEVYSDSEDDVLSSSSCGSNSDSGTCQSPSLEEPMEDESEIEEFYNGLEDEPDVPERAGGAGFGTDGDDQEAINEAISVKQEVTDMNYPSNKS

[5] = target: NAD-dependent protein deacylase sirtuin-6 (Homo sapiens) (UniProt Q8N6T7); assay: Activity of human SIRT6 assessed as decrotonylation of compound at 50 uM after 1 hr by trypsin developer-based fluorescence assay; outline: as §1
Chain of NAD-dependent protein deacylase sirtuin-6 (Homo sapiens) (Q8N6T7 whole entry): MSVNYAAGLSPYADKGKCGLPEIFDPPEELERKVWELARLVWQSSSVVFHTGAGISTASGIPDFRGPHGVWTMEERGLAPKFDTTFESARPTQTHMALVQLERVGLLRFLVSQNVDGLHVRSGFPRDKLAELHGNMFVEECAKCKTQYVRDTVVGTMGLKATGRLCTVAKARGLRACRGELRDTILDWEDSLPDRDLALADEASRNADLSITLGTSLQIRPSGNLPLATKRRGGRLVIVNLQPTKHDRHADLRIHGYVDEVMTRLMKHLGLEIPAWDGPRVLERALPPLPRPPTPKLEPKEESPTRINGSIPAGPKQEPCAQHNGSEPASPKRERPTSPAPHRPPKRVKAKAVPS

[6] = target: T1, NAD-dependent protein deacetylase sirtuin-2 (Homo sapiens); assay: Activity of human SIRT2 assessed as deacylation of compound at 50 uM after 1 hr by trypsin developer-based fluorescence assay; outline: as §1
[7] = target: T3, NAD-dependent protein deacetylase sirtuin-1 (Homo sapiens); assay: Activity of human truncated SIRT1-GST fusion protein at 50 uM after 1 hr by trypsin developer-based fluorescence assay
Outline: (§2)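 Acetylated substrates were each treated with commercial full-length His-tagged SIRT1 or truncated SIRT1-GST fusion, with NAD, in Tris-Cl pH 8.0 buffer containing BSA. End point: 1 h at 37 °C, then nicotinamide (2 mM)/trypsin (0.4 mg/mL) developer for 15–30 min at room temperature. Fluorescence read at ex 360/em 460 nm against no-enzyme control wells.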

[8] = target: T4, NAD-dependent protein deacetylase sirtuin-7 (Homo sapiens) (UniProt Q9NRC8); assay: Activity of recombinant human SIRT7 assessed as deacylation of compound at 50 uM after 1 hr by trypsin developer-based fluorescence assay; outline: as §1
T4 sequence (whole entry): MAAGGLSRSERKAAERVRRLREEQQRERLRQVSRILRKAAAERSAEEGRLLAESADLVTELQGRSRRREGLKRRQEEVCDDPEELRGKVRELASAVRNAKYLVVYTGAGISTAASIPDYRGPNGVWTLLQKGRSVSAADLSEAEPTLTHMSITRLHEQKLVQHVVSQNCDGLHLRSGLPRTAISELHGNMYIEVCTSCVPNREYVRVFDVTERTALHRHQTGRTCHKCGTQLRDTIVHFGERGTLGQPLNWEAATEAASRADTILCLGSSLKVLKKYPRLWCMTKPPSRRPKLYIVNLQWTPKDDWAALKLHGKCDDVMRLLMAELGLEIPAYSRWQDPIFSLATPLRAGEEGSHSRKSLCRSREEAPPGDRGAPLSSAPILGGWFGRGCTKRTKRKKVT

[9] = target: T2, NAD-dependent protein deacetylase sirtuin-3, mitochondrial (Homo sapiens); assay: Activity of human SIRT3 assessed as deacylation of compound at 50 uM after 1 hr by trypsin developer-based fluorescence assay; outline: as §1
[10] = target: T5, NAD-dependent protein lipoamidase sirtuin-4, mitochondrial (Homo sapiens) (UniProt Q9Y6E7); assay: Activity of recombinant human SIRT4 assessed as deacylation of compound at 50 uM after 1 hr by trypsin developer-based fluorescence assay; outline: as §1
T5 sequence (whole entry): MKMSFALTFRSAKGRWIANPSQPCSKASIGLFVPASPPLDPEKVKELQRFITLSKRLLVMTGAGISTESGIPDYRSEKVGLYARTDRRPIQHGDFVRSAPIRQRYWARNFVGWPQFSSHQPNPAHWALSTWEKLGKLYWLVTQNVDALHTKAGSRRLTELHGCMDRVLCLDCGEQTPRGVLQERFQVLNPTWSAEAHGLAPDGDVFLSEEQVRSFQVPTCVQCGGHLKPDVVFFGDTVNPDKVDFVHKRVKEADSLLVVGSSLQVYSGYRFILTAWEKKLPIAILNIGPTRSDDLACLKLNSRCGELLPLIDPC

[11] = target: T3, NAD-dependent protein deacetylase sirtuin-1 (Homo sapiens); assay: Activity of human full length SIRT1 enzyme at 50 uM after 1 hr by trypsin developer-based fluorescence assay; outline: as §2
[12] = target: NAD-dependent protein deacylase sirtuin-6 (Homo sapiens) (UniProt Q8N6T7); assay: Activity of human SIRT6 assessed as deacylation of compound at 50 uM after 1 hr by trypsin developer-based fluorescence assay; outline: as §1
[13] = target: NAD-dependent protein deacylase sirtuin-5, mitochondrial (Homo sapiens) (UniProt Q9NXA8); assay: Activity of human SIRT5 assessed as deacylation of compound at 50 uM after 1 hr by trypsin developer-based fluorescence assay; outline: as §1
[14] = target: T3, NAD-dependent protein deacetylase sirtuin-1 (Homo sapiens); assay: Activity of human SIRT1 assessed as deacylation of compound at 50 uM after 1 hr by trypsin developer-based fluorescence assay; outline: as §1
[15] = system: CC(=O)N[C@@H](CCCCNC(=O)CCC(=O)O)C(=O)Nc1ccc2c(C)cc(=O)oc2c1; assay: (§3) Activity of human SIRT5 assessed as desuccinylation of compound after 1 hr by Michaelis-Menten plot analysis
Outline: (§4)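 Recombinant human SIRT5 with fluorogenic succinyllysine-AMC substrate and NAD in Tris-Cl buffer pH 8.0 containing BSA, with in situ AMC release by Lys-C or trypsin developer. Fluorescence (ex 360/em 460 nm) read every 30 s for at least 30 min at 25 °C to give initial rates over a substrate concentration series. Km and Vmax from Michaelis-Menten fit; kcat from AMC standard curve and supplier enzyme concentration.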

[16] = system: CC(=O)N[C@@H](CC(C)C)C(=O)NCC(=O)N[C@@H](CCCCNC(=O)CCC(=O)O)C(=O)Nc1ccc2c(C)cc(=O)oc2c1; assay: as §3; outline: as §4
[17] = system: CC(=O)N[C@@H](CCCCNC(=O)CCC(=O)O)C(=O)Nc1ccc2c(C)cc(=O)oc2c1; assay: (§5) Ratio of Kcat to Km for human SIRT5 assessed as desuccinylation of compound after 1 hr by Michaelis-Menten plot analysis; outline: as §4
[18] = system: CC(=O)N[C@@H](CC(C)C)C(=O)NCC(=O)N[C@@H](CCCCNC(=O)CCC(=O)O)C(=O)Nc1ccc2c(C)cc(=O)oc2c1; assay: as §5; outline: as §4

Chain of NAD-dependent protein deacylase sirtuin-5, mitochondrial (Homo sapiens), Q9NXA8 (Q9NXA8 whole entry): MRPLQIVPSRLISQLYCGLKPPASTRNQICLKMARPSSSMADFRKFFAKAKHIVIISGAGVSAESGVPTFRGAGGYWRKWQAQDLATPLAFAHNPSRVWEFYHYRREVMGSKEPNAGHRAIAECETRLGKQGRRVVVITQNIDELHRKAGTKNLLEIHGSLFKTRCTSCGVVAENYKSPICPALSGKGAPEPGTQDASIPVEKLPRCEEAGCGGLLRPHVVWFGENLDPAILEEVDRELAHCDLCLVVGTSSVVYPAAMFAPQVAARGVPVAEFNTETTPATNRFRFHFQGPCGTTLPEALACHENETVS

Compound | Activity [6] | Activity [7] | Activity [8] | Activity [9] | Activity [10] | Activity [11] | Activity [12] | Activity [13] | Activity [14] | other results
C/C=C/C(=O)NCCCC[C@H](NC(=O)CNC(=O)[C@H](CC(C)C)NC(C)=O)C(=O)Nc1ccc2c(C)cc(=O)oc2c1 | – | – | – | – | – | – | – | – | – | Activity [1]: inactive; Activity [2]: inactive; Activity [3]: inactive; Activity [4]: inactive; Activity [5]: inactive
CC(=O)NCCCC[C@H](NC(=O)[C@H](CCCNC(=N)N)NC(=O)[C@H](C)NC(=O)[C@@H](NC(C)=O)[C@H](C)O)C(=O)Nc1ccc2c(C)cc(=O)oc2c1 | Active | Active | inactive | Active | inactive | Active | inactive | inactive | Active | –
CC(=O)N[C@@H](CC(C)C)C(=O)NCC(=O)N[C@@H](CCCCNC(=O)CCC(=O)O)C(=O)Nc1ccc2c(C)cc(=O)oc2c1 (Ac-Leu-Gly-Lys(Suc)-{AMC}) | – | – | inactive | – | inactive | – | inactive | Active | – | –
CC(=O)N[C@@H](CC(C)C)C(=O)NCC(=O)N[C@@H](CCCCNC(=O)C(F)(F)F)C(=O)Nc1ccc2c(C)cc(=O)oc2c1 (Ac-Leu-Gly-Lys(Tfa)-{AMC}) | – | – | – | – | – | – | – | – | – | Activity [1]: inactive; Activity [2]: inactive; Activity [3]: inactive; Activity [4]: Active; Activity [5]: inactive
CC(=O)NCCCC[C@H](NC(=O)[C@H](CCCCNC(C)=O)NC(=O)[C@H](Cc1cnc[nH]1)NC(=O)[C@H](CCCNC(=N)N)NC(C)=O)C(=O)Nc1ccc2c(C)cc(=O)oc2c1 (Ac-RHK(Ac)K(Ac)-{AMC}) | Active | inactive | inactive | Active | inactive | inactive | inactive | inactive | Active | –
NAD-dependent protein deacylase sirtuin-5, mitochondrial (Homo sapiens), Q9NXA8 | – | – | – | – | – | – | – | – | – | Km [15]: 84 µM; Vmax [15]: 5.6 ×10⁻⁴ µM/s; kcat [15]: 9 ×10⁻³ /s; Km [16]: 33 µM; Vmax [16]: 1.9 nM/s; kcat [16]: 3 ×10⁻² /s; kcat/Km [17]: 1.1 ×10² /s/M; kcat/Km [18]: 9.2 ×10² /s/M

Second part, led by results:

Activity [6] | Activity [7] | Activity [8] | Activity [9] | Activity [10] | Activity [11] | Activity [12] | Activity [13] | Activity [14] | Compound | other results
Active | inactive | inactive | Active | inactive | inactive | inactive | inactive | Active | CC(=O)NCCCC[C@H](NC(C)=O)C(=O)Nc1ccc2c(C)cc(=O)oc2c1 | –
Active | inactive | inactive | Active | inactive | inactive | inactive | inactive | Active | CC(=O)NCCCC[C@H](NC(=O)CNC(=O)[C@H](CC(C)C)NC(C)=O)C(=O)Nc1ccc2c(C)cc(=O)oc2c1 (Ac-Leu-Gly-Lys(Ac)-{AMC}) | –
Active | inactive | inactive | Active | inactive | inactive | inactive | inactive | Active | CC(=O)NCCCC[C@H](NC(=O)[C@H](CCCCN)NC(=O)[C@@H]1CCCN1C(=O)[C@H](CCC(N)=O)NC(C)=O)C(=O)Nc1ccc2c(C)cc(=O)oc2c1 (Ac-QPKK(Ac)-{AMC}) | –
Active | inactive | inactive | Active | inactive | inactive | inactive | inactive | Active | CC(=O)NCCCC[C@H](NC(=O)[C@H](CCCCN)NC(=O)[C@H](Cc1cnc[nH]1)NC(=O)[C@H](CCCNC(=N)N)NC(C)=O)C(=O)Nc1ccc2c(C)cc(=O)oc2c1 (Ac-RHKK(Ac)-{AMC}) | –
